From PMC7610571 (Nature chemical biology, 2020)

Legend:
NUDT15 [1] = conditions: read-out: Km of NUDT15 for 6-thio-dGTP; cited from earlier work
NB4 and HL-60 cells = experiment: Thiopurine/TH1760 dose-matrix, resazurin viability; type: cell-based, human; conditions: combined with 6-TG or 6-MP, dose-dependent
Outline: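 NB4 and HL-60 cells treated with a dose matrix of 6-TG or 6-MP combined with test compound (pre-treatment 3 h). Resazurin read-out four days after treatment (544/590 nm), viability normalised to DMSO controls. Relative viabilities used for EC50 fitting and SynergyFinder synergy scores. Knockdown matrix in NB4 shRNA lines: 96 h, n=2.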

NUDT15 [2] = target: T1, NUDT15 (Homo sapiens, UniProt Q9NV35); experiment: PPiLight inorganic pyrophosphate assay, 6-thio-dGTPase activity; type: biochemical
T1 sequence (Q9NV35 1-164): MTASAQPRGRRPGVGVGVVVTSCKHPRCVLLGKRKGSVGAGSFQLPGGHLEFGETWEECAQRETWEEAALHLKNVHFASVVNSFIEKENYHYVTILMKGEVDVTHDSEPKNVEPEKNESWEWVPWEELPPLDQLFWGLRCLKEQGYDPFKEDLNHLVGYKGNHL
Outline: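 6-thio-dGTPase activity of 10 nM NUDT15 in 100 mM Tris acetate pH 7.5, 40 mM NaCl, 100 mM Mg acetate, 1 mM DTT, with 2.5 μM 6-thio-dGTP. Test-compound dilution series ran 13.3 μM–75 pM or 15 μM–2.2 nM, depending on compound. Shaken 30 min at 22 °C; formed PPi detected by PPiLight luminescence.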

[3] = system: BJ-RAS cells versus BJ-hTERT cells; experiment: Resazurin viability assay, isogenic fibroblasts; type: cell-based, human
NB4 cells = experiment: Alkaline comet assay; type: cell-based, human; conditions: NB4, 10 μM TH1760 + 6-TG, 48 h
NUDT15 [4] = target: T1, NUDT15; experiment: Enzyme-coupled malachite green; type: biochemical; conditions: MG assay
Outline: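 Excess E. coli pyrophosphatase (0.4 U/mL) added for 20 min, then malachite green for 15 min; A630 read. Buffer-only wells served as the full-inhibition control. Two experiments, each in duplicate.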

NUDT15 [5] = target: T1, NUDT15; experiment: Differential scanning fluorimetry; type: binding; conditions: over the DMSO control, dose-dependent

Row | reduction of thiopurine EC50 values (NB4 and HL-60 cells) | potency improvement as compared to TH884 (NUDT15 [2]) | improvement of potency compared to hit compound TH884 (NUDT15 [4]) | increase of NUDT15 melting temperature (NUDT15 [5]) [°C] | Structure (SMILES) | Km (NUDT15 [1]) [µM] | sensitization to 6-TG, tumorigenic versus non-transformed cells [3] | 6-TG-induced DNA damage (comet tail moment) (NB4 cells)
1 | – | – | – | – | Nc1nc2c(ncn2[C@H]2C[C@H](O)[C@@H](COP(=O)(O)OP(=O)(O)OP(=O)(O)O)O2)c(=S)[nH]1 [Compound 6-thio-dGTP, 6-thio-dGTP] | 2 | – | –
2 | ~ 10 fold | over 200 fold | more than 200 fold | > 10 | O=C(c1ccc2[nH]ccc2c1)N1CCN(S(=O)(=O)c2ccc3[nH]c(=O)oc3c2)CC1 [Compound 18] | – | preferentially sensitized BJ-RAS cells to 6-TG versus their non-transformed counterpart BJ-hTERT cells | potentiated 6-TG-induced DNA damage in NB4 cells
